Activity calls are given as the source filed them.
Experiments:
SH-SY5Y = experiment: Inhibition of APP levels in human SH-SY5Y cells transfected with pCAX FLAG APP and pRK5-EGFP-Tau P301L plasmids at 1 uM after 24 hrs by Western blot analysis; assay type: functional, cell-based
Method in brief: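 SH-SY5Y or Neuro-2a cells cotransfected 24 h with pCAX APP695 and pRK5-EGFP-Tau P301L, then treated 24 h at 1 µM. 20 µg lysate protein immunoblotted for APP and phospho-tau Ser396/Ser404. Mean ± STD of three independent experiments; Student's t-test.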

[1] = target: T1, Protein deacetylase HDAC6 (Mus musculus) (UniProt Q9Z2V5); experiment: Inhibition of HDAC6 in mouse Neuro-2a cells transfected with pCAX FLAG APP and pRK5-EGFP-Tau P301L plasmids assessed as increase in HSP90 acetylation at 1 uM after 24 hrs by coimmunoprecipitation analysis; assay type: cell-based
T1 sequence (whole entry): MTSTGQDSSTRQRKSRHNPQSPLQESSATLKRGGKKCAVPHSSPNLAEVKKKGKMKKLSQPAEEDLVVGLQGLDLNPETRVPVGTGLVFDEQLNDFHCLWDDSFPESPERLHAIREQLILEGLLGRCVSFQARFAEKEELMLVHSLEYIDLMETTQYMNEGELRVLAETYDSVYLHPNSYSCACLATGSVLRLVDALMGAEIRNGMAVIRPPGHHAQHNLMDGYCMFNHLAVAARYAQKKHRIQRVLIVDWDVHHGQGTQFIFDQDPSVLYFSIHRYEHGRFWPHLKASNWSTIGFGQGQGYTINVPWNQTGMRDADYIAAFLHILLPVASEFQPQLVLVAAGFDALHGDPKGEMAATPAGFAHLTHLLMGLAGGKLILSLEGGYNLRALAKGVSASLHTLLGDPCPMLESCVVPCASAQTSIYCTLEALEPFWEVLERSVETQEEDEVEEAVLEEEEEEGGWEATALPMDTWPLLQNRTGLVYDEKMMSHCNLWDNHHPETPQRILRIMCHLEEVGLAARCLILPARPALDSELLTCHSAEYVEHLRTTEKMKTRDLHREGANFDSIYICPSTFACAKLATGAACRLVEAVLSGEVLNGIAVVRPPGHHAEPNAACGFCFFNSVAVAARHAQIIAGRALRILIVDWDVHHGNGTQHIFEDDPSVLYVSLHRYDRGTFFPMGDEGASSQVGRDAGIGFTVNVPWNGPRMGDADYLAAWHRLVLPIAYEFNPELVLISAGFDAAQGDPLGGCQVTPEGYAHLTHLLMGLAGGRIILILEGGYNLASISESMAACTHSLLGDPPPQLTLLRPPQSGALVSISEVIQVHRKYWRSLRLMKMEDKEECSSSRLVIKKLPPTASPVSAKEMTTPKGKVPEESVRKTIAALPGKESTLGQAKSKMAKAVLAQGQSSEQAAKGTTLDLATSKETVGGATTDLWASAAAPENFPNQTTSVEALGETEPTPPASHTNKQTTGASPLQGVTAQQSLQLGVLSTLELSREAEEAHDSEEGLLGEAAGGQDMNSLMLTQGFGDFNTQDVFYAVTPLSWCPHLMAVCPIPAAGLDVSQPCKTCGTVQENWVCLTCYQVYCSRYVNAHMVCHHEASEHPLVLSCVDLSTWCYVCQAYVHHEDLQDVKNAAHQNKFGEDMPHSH
Method in brief: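 SH-SY5Y and Neuro-2a cells cotransfected 24 h with APP695/Tau P301L plasmids, treated 24 h at 1 µM (ACY-1215 reference). 30 µg lysate immunoprecipitated overnight at 4 °C with anti-HDAC6 or anti-acetyl-lysine antibodies plus protein A/G beads, run on 8% SDS-PAGE, probed for Hsp90; Hsp70 by immunoblot. Three independent experiments.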

Rattus norvegicus = experiment: Reversal of scopolamine-induced spatial memory impairment in Wistar rat assessed as reduction in escape latency in hidden platform at 25 mg/kg, po administered once daily for 1 week followed by scopolamine challenge 90 mins prior to test by Morris water maze test; assay type: functional, organism-based
Method in brief: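 Male Wistar rats, 7 weeks old, dosed orally at 25 mg/kg in 1% carboxymethyl cellulose/0.5% Tween 80 once daily. Scopolamine 1 mg/kg i.p. 90 min before test trial (controls excluded). Morris water maze (hidden platform escape latency), elevated plus maze (started at open-arm end, time to closed arm), then CA1 phospho-tau Ser396/Ser404 immunohistochemistry.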

[2] = Toxicity in Balb/c mouse assessed as survival rate at 100 mg/kg, ip qd administered for 6 days followed by 1 week recovery (reference value: 100%); assay type: organism-based; settings: in vivo
Mus musculus [3] = experiment: In vivo inhibition of HDAC6 in scopolamine-treated 3xTg-AD transgenic mouse brain hippocampal CA1 region assessed as increase in acetyl-alpha-tubulin level at 50 mg/kg, po by Western blot analysis; assay type: functional, organism-based
Method in brief: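 Female 3xTg-AD mice, fed standard diet to 6 months of age, then dosed orally at 50 or 100 mg/kg once daily for three months. Brains removed; hippocampal tissue lysates immunoblotted for acetyl-α-tubulin and phospho-tau Ser396 and Ser404. Mean ± STD; one-way ANOVA.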

Mus musculus [4] = experiment: In vivo inhibition of HDAC6 in 3xTg-AD transgenic mouse brain hippocampal CA1 region assessed as downregulation of Tau phosphorylation at Ser396 residue at 50 mg/kg, po administered daily for 3 months by Western blot analysis

COc1ccc(C(=O)c2ccc3c(ccn3Cc3ccc(C(=O)NO)cc3)c2)cc1
100%: survival [2]
active: inhibition (SH-SY5Y) | inhibition [1] | Activity (Rattus norvegicus) | inhibition (Mus musculus [3]) | inhibition (Mus musculus [4])

Reference: ChEMBL document CHEMBL4196108, “5-Aroylindoles Act as Selective Histone Deacetylase 6 Inhibitors Ameliorating Alzheimer's Disease Phenotypes” (J Med Chem, 2018)
